Assay results pooled from the literature.
Compare with care: the assays were run in different laboratories. Values after ≈ are worked out from the molar mass of the structure shown.

Structure (SMILES) | assay | test system | setting | measurement | result
CCCCCCCCCCCC(=O)OC[C@@H](COP(=O)(O)OCCNC(=O)c1ccc(Cn2c(=O)[nH]c3c(N)nc(OCCOC)nc32)cc1)OC(=O)CCCCCCCCCCC | general toxicity | mouse | intravenous | MTD | 150 mg/kg
CCCC(CCC)NC(=O)c1ccc2c(c1)OCO2 | general toxicity | Swiss mouse | intraperitoneal | MTD | 700 mg/kg
C=C(CC)C(=O)c1ccc(OCC(=O)O)c(Cl)c1Cl | general toxicity | mouse | intraperitoneal | MTD | 30 mg/kg
C[C@H](N)Cn1ncc2ccc3c(c21)CCCO3 | potentiometric | water | – | pKa | 8.45
Cc1ncc(C)n2nc(/C=C/c3nc(N4CCCC4)cc(N4CCOCC4)n3)nc12 | – | male beagle dog, plasma | oral, 0.3 mg/kg | Tmax | 1.2 h
CC[C@H](C)[C@H](NC(=O)[C@H](CO)NC(=O)[C@H](CCCNC(=N)N)NC(C)=O)C(=O)N[C@H]1CSSC[C@@H](C(=O)N[C@H](C(N)=O)[C@@H](C)O)NC(=O)[C@H](CCCNC(=N)N)NC(=O)[C@H](Cc2c[nH]cn2)NC(=O)[C@H](C)NC(=O)CNC(=O)[C@H](Cc2c[nH]c3ccccc23)NC(=O)[C@H](CC(=O)O)NC(=O)[C@H](CCC(N)=O)NC(=O)[C@H](Cc2cccc3ccccc23)NC(=O)[C@H](C(C)C)NC1=O | – | PBS | pH 7.4 | solubility | 2110 µg/mL (≈ 1130 µM)
CC(C)(C)c1cc(NC(=O)Nc2ccc(Oc3ccnc4[nH]c(=O)cnc34)cc2F)n(-c2ccccc2)n1 | general toxicity | CD-1 mouse | oral, single dose | MTD | 40 mg/kg
N=c1c2c(-c3ccccc3)c(-c3ccccc3)n(Cc3ccccc3)c2ncn1[C@H]1CC[C@H](O)CC1 | – | male beagle dog, plasma | oral, 1 mg/kg, single dose | Tmax | ~15 h
COc1ccnc(C(=O)N[C@H]2COC(=O)[C@H](Cc3ccccc3)[C@@H](OC(=O)C(C)C)[C@H](C)OC2=O)c1OCOC(=O)C(C)C | – | – | – | pKa | 2.4
Cc1cc(C)nc(Nc2ncc(C(=O)NCCc3c(C)[nH]c4ccccc34)cn2)c1 | – | – | – | pKa | 5.8
CC(=O)N[C@@H](CC(N)=O)C(=O)N[C@@H](CCCNC(=N)N)C(=O)N[C@@H](CC(C)C)C(=O)N[C@H]1CSSC[C@@H](C(=O)N[C@H](C(N)=O)[C@@H](C)O)NC(=O)[C@H](CCCNC(=N)N)NC(=O)[C@H](Cc2c[nH]cn2)NC(=O)[C@H](Cc2cccc3ccccc23)NC(=O)CNC(=O)[C@H](Cc2c[nH]c3ccccc23)NC(=O)[C@H](CC(=O)O)NC(=O)[C@H](CCC(N)=O)NC(=O)[C@H](Cc2c[nH]c3ccccc23)NC(=O)[C@H](C(C)C)NC1=O | – | PBS | pH 7.4 | solubility | 340 µg/mL (≈ 169 µM)
COc1ccc(C2=Nn3c(nnc3-c3cc(-c4ccc(Cl)cc4)n[nH]3)SC2C)cc1 (centres unmarked) | general toxicity | mouse | intravenous, 4 mg/kg, single dose | MTD | 4 mg/kg
Nc1ncc(-c2nc(N3CCOCC3)nc(N3CCOCC3)n2)c(C(F)F)n1 | shake flask | FeSSIF | 24 h | thermodynamic solubility | 13.9 µM (≈ 5.48 µg/mL)
CC(=O)N[C@@H](CC(N)=O)C(=O)N[C@@H](CC(N)=O)C(=O)N[C@@H](CC(C)C)C(=O)N[C@H]1CSSC[C@@H](C(=O)N[C@H](C(N)=O)[C@@H](C)O)NC(=O)[C@H](CCCNC(=N)N)NC(=O)[C@H](Cc2c[nH]cn2)NC(=O)[C@H](Cc2cccc3ccccc23)NC(=O)CNC(=O)[C@H](Cc2c[nH]c3ccccc23)NC(=O)[C@H](CC(=O)O)NC(=O)[C@H](CCC(N)=O)NC(=O)[C@H](Cc2cccc3ccccc23)NC(=O)[C@H](C(C)C)NC1=O | – | PBS | pH 7.4 | solubility | 270 µg/mL (≈ 136 µM)
